# Published values from different studies.
# Cell line: A549
# Effect on: cell growth or viability
# Technique: CCK-8
SMILES,setting,quantity,value
Cc1ccc(C(=O)Nc2ccc(-c3ccc4ncn(Cc5ccccc5)c(=O)c4c3)cn2)cc1,72 h,IC50,> 10 µM
COc1ccc(NC(=O)NCc2cn(Cc3ccc(Br)cc3)nn2)cc1,"50 µM, 72 h",viability,96.4%
O=C(Nc1ccccc1/N=c1\cc(-c2ccc3c(c2)OCO3)oc2ccccc12)N1CCNCC1,1 µM,inhibition,-6.54%
CCCCn1cnc2ccc(-c3ccc(NC(=O)Nc4ccc(OC)cc4)nc3)cc2c1=O,72 h,IC50,> 10 µM
O=C(Nc1ccc(-c2cn(Cc3ccc(Cl)cc3)nn2)cc1)Nc1ccccc1Br,"20 µM, 72 h",viability,102%
CCCCC(=O)Nc1ccc(-c2ccc3ncn(CC)c(=O)c3c2)cn1,72 h,IC50,0.92 µM
CC(C)(C)[C@H](N)C(=O)Nc1ccccc1/N=c1\cc(-c2ccc3c(c2)OCCO3)oc2cc(F)ccc12,1 µM,inhibition,-4.38%
Cc1ccccc1Cn1cc(-c2cccc(NC(=O)Nc3ccc(F)cc3)c2)nn1,"20 µM, 72 h",viability,114%
Nc1ccccc1/N=c1\cc(-c2ccc3c(c2)OCO3)oc2ccccc12,1 µM,inhibition,11.1%
O=C(Nc1ccc(Cl)cc1)Nc1cccc(-c2cn(Cc3ccc(Cl)cc3)nn2)c1,"20 µM, 72 h",viability,121%
NCC(=O)Nc1ccccc1/N=c1\cc(-c2ccc3c(c2)OCCO3)oc2cc(F)ccc12,1 µM,inhibition,-1.67%
COc1ccc(NC(=O)Nc2ccc(-c3cn(Cc4ccc(C)cc4)nn3)cc2)cc1,"50 µM, 72 h",viability,76.2%
